According to the array DNA melting data of Ke et al. (doi:10.1101/2024.01.08.574731):

Key:
[1] = folding enthalpy; higher = less favourable; fluorescence melt of hairpins on a sequencing array, two-state fit; conditions: sodium 0.088 M
Method in brief: (§1)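 With Cy3 and quencher oligos annealed, library hairpins on a sequenced MiSeq flow cell were imaged for Cy3 fluorescence in 50 mM Na-HEPES pH 8.0, 25 mM NaCl, in 2.5 °C steps up to 60 °C. Melting temperature and folding enthalpy were derived from bootstrapped two-state fits of signals normalised to pre-quench Cy3 and to control constructs. Four replicates were combined by inverse variance, with fitted temperatures raised by 9.35 °C to match UV melts.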

[2] = melting temperature; fluorescence melt of hairpins on a sequencing array, two-state fit, raised by 9.35 °C to match UV melts; conditions: sodium 0.088 M
Method in brief: as §1

| Sequence | folding enthalpy [1] | Tm [2] |
| --- | --- | --- |
| GCTAACGGAAACGTCAGC (((.(((....))).))) | -26.6 kcal/mol | 42.1 °C |
| GCTAAGCGAAAGCCTGGC ((.(.((....)).).)) | -17.9 kcal/mol | 35.5 °C |
| GCTAAGCGAAAGCGTCGC ((.(.((....)).).)) | -14 kcal/mol | 45.8 °C |
| GCTAAGCGAAAGCTAGC (((.(((....)))))) | -31.8 kcal/mol | 56.1 °C |
| GCTAAGCGAAAGCTCAGC (((.(((....))).))) | -31.6 kcal/mol | 48 °C |
| GCTAAGCGAAAGCTGTGC ((..(((....)))..)) | -18.1 kcal/mol | 48.6 °C |
| GCTAAGCGAAAGCTTGGC ((.((((....)))).)) | -34.3 kcal/mol | 62.9 °C |
| GCTAAGGGAAACCCTAGC ((((.((....)).)))) | -32.5 kcal/mol | 42.7 °C |
| GCTAAGGGAAACCTCAGC (((.(((....))).))) | -27.4 kcal/mol | 34.2 °C |
| GCTAAGGGAAACTTTGGC ((.((.(....).)).)) | -10.8 kcal/mol | 27.9 °C |
| GCTAATGCGAAAGCAAGC (((..(((....)))))) | -16.4 kcal/mol | 36.1 °C |
| GCTAATGGAAACATCAGC (((.(((....))).))) | -22.2 kcal/mol | 32.5 °C |
| GCTAATGGAAACATTAGC (((((((....))))))) | -45.4 kcal/mol | 56 °C |
| GCTACACGAAAGTGAAGC (((.(((....))).))) | -35.3 kcal/mol | 54.2 °C |
| GCTACAGGAAACTGTGGC ((.((((....)))).)) | -39 kcal/mol | 51.8 °C |
| GCTACATCGAAAGATAGC (((..(((....)))))) | -16.7 kcal/mol | 33.8 °C |
| GCTACCCGAAAGGGAAGC (((.(((....))).))) | -32.5 kcal/mol | 58.6 °C |
| GCTACCCGAAAGGGCAGC (((.(((....))).))) | -32.9 kcal/mol | 57.8 °C |
| GCTACCGAAAGGTAAAGC ((((((....)))..))) | -19.8 kcal/mol | 46.8 °C |
| GCTACCGAAAGGTCAAGC ((((((....)))..))) | -14.9 kcal/mol | 39.1 °C |
| GCTACCGAAAGGTCAGC ((((((....))).))) | -21.4 kcal/mol | 48.7 °C |
| GCTACCGAAAGGTCTAGC ((((((....)))..))) | -14.9 kcal/mol | 36.6 °C |
| GCTACCGAAAGGTGAAGC ((((((....)))..))) | -19 kcal/mol | 42 °C |

| Sequence | folding enthalpy [1] | Tm [2] |
| --- | --- | --- |
| GCTACCGAAAGGTGCAGC ((((((....)))..))) | -12.6 kcal/mol | 43.5 °C |
| GCTACCGAAAGGTTGAGC ((((((....)))..))) | -18.2 kcal/mol | 38.8 °C |
| GCTACCGGAAACGGCAAC (.(.(((....))).).) | -8.04 kcal/mol | 18.5 °C |
| GCTACCGGAAACGGTAAC (.(((((....))))).) | -12.9 kcal/mol | 37.2 °C |
| GCTACGCGAAAGCATGGC ((.(.((....)).).)) | -19.7 kcal/mol | 37 °C |
| GCTACGCGAAAGCCTAGC ((((.((....)).)))) | -23.3 kcal/mol | 45.6 °C |
| GCTACGCGAAAGCGAAGC (((.(((....))).))) | -36.7 kcal/mol | 57.5 °C |
| GCTACGCGAAAGCGACGC ((..(((....)))..)) | -15.1 kcal/mol | 40.2 °C |
| GCTACGCGAAAGCGAGC (((.(((....)))))) | -15.8 kcal/mol | 56.5 °C |
| GCTACGCGAAAGCGGGGC ((..(((....)))..)) | -20.7 kcal/mol | 63.7 °C |
| GCTACGCGAAAGCTAAGC (((..((....))..))) | -13.1 kcal/mol | 38.8 °C |
| GCTACGGGAAACCGTGGC ((.((((....)))).)) | -38.2 kcal/mol | 56.7 °C |
| GCTACTCGAAAGAGGAGC (((.(((....))).))) | -37.4 kcal/mol | 61.6 °C |
| GCTAGACGAAAGTCAAGC (((.(((....))).))) | -30.4 kcal/mol | 52.7 °C |
| GCTAGACGAAAGTCGAGC (((.(((....))).))) | -32.9 kcal/mol | 60.2 °C |
| GCTAGAGGAAACTCCAGC (((.(((....))).))) | -22.2 kcal/mol | 34.8 °C |
| GCTAGCGAAAGCTCAAGC ((((((....)))..))) | -14 kcal/mol | 38 °C |
| GCTAGCGGAAACACTAGC (((((.(....).))))) | -32.2 kcal/mol | 45.7 °C |
| GCTAGCGGAAACGTTGGC ((.(.((....)).).)) | -24.6 kcal/mol | 39.6 °C |
| GCTAGGACGAAAGTCAGC (((..(((....)))))) | -16.6 kcal/mol | 42.7 °C |
| GCTAGGCGAAAGCAAAGC (((..((....))..))) | -19.2 kcal/mol | 44.3 °C |
| GCTAGGCGAAAGCCAAGC (((.(((....))).))) | -40 kcal/mol | 56.1 °C |
| GCTAGGCGAAAGCTTCGC ((.(.((....)).).)) | -13.9 kcal/mol | 36.2 °C |

| Sequence | folding enthalpy [1] | Tm [2] |
| --- | --- | --- |
| GCTAGGGGAAACCCTAAC (.(((((....))))).) | -13.4 kcal/mol | 32.1 °C |
| GCTAGTCGAAAGACGAGC (((.(((....))).))) | -35.4 kcal/mol | 57.6 °C |
| GCTAGTGAAAACTAGC ((((((....)))))) | -36.3 kcal/mol | 56.9 °C |
| GCTATACGAAAGTAAAGC (((.(((....))).))) | -28 kcal/mol | 42.8 °C |
| GCTATCCGAAAGGACAGC (((.(((....))).))) | -31.7 kcal/mol | 49 °C |
| GCTATCGAAAGATCAGC ((((((....))).))) | -20.6 kcal/mol | 38.2 °C |
| GCTATCGAAAGATCGAGC ((((((....)))..))) | -10.1 kcal/mol | 29.7 °C |
| GCTATCGAAAGATGAGC ((((((....))).))) | -27.1 kcal/mol | 37.4 °C |
| GCTATCGAAAGATTAAGC ((((((....)))..))) | -17.1 kcal/mol | 34.6 °C |
| GCTATCGGAAACAATAGC (((((.(....).))))) | -18.3 kcal/mol | 35.1 °C |
| GCTATCTCGAAAGAGAGC (((..(((....)))))) | -16.7 kcal/mol | 37.2 °C |
| GCTATGCGAAAGCAACGC ((..(((....)))..)) | -10.5 kcal/mol | 39.1 °C |
| GCTATGCGAAAGCAATGC ((..(((....)))..)) | -16.5 kcal/mol | 47.7 °C |
| GCTATGCGAAAGCAGTGC ((..(((....)))..)) | -19.1 kcal/mol | 46.9 °C |
| GCTATGCGAAAGCGGAGC (((..((....))..))) | -26.3 kcal/mol | 53.6 °C |
| GCTATGCGAAAGCTCAGC (((..((....))..))) | -19.1 kcal/mol | 36.2 °C |
| GCTATGCGAAAGCTTAGC ((((.((....)).)))) | -28.9 kcal/mol | 60.8 °C |
| GCTATGCGAAAGCTTGGC ((.(.((....)).).)) | -24.6 kcal/mol | 42.1 °C |
| GCTATGGAAACATAGC ((((((....)))))) | -35.4 kcal/mol | 55.6 °C |
| GCTATGTCGAAAGACAGC (((..(((....)))))) | -14 kcal/mol | 41.5 °C |
| GCTATTCGAAAGAAGAGC (((.(((....))).))) | -39.9 kcal/mol | 51.1 °C |
| GCTCAACGAAAGTTAGC (((.(((....)))))) | -22.2 kcal/mol | 41.1 °C |
| GCTCAAGCGAAAGCTAGC (((..(((....)))))) | -14.1 kcal/mol | 40.6 °C |

| Sequence | folding enthalpy [1] | Tm [2] |
| --- | --- | --- |
| GCTCAAGGAAACTTGAAC (.(((((....))))).) | -15 kcal/mol | 31.8 °C |
| GCTCACCGAAAGGTAGC (((.(((....)))))) | -22.4 kcal/mol | 50.2 °C |
| GCTCACGAAAGTGATAGC ((((((....)))..))) | -17.4 kcal/mol | 47.4 °C |
| GCTCACGAAAGTGCAGC ((((((....))).))) | -22.9 kcal/mol | 52 °C |
| GCTCACGAAAGTGCTAGC ((((((....)))..))) | -15.6 kcal/mol | 35.8 °C |
| GCTCACGAAAGTGGTAGC ((((((....)))..))) | -19.7 kcal/mol | 44.7 °C |
| GCTCACGGAAACGTGAAC (.(((((....))))).) | -13 kcal/mol | 42.3 °C |
| GCTCACGGAAACGTGGGC ((.((((....)))).)) | -47.8 kcal/mol | 59.6 °C |
| GCTCAGCGAAAGCAGAGC ((((.((....)).)))) | -36.3 kcal/mol | 67.3 °C |
| GCTCAGCGAAAGCAGCGC ((.(.((....)).).)) | -18 kcal/mol | 49.4 °C |
| GCTCAGCGAAAGCATAGC (((..((....))..))) | -16 kcal/mol | 38.5 °C |
| GCTCAGCGAAAGCGCAGC (((..((....))..))) | -14.8 kcal/mol | 45.7 °C |
| GCTCAGCGAAAGCGGCGC ((.(.((....)).).)) | -19.5 kcal/mol | 58.4 °C |
| GCTCAGCGAAAGCGGTGC ((.(.((....)).).)) | -17.8 kcal/mol | 55.2 °C |
| GCTCATGGAAACATGGGC ((.((((....)))).)) | -34.2 kcal/mol | 53 °C |
| GCTCCAGCGAAAGCTAGC (((..(((....)))))) | -8.7 kcal/mol | 34 °C |
| GCTCCAGGAAACCAGAGC ((((..(....)..)))) | -19.4 kcal/mol | 34.4 °C |
| GCTCCCCGAAAGGGCAGC (((.(((....))).))) | -21 kcal/mol | 48 °C |
| GCTCCCGAAAGGGATAGC ((((((....)))..))) | -17.5 kcal/mol | 48.4 °C |
| GCTCCCGAAAGGGCTAGC ((((((....)))..))) | -12.8 kcal/mol | 38.6 °C |
| GCTCCCGAAAGGGTAAGC ((((((....)))..))) | -20.7 kcal/mol | 46.2 °C |
| GCTCCGCGAAAGCAGGGC ((.(.((....)).).)) | -16 kcal/mol | 50.1 °C |
